Structures are written as SMILES.

The target of the assay is Aspartate aminotransferase, cytoplasmic (Homo sapiens, UniProt P17174). The experiment in a line: Inhibition of GOT1 (unknown origin) using aspartate and alpha-ketoglutarate as substrate after 20 mins by MDH1 enzyme-coupled fluorescence assay. The procedure, abridged: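 Oxaloacetate from GOT1 (~1 nM) is reduced by MDH1 (0.3 µg/mL final) using NADH (250 µM final). Loss of NADH fluorescence is read at 340/445 nm. Substrates aspartate 4 mM and alpha-ketoglutarate 0.5 mM. Buffer: 100 mM HEPES, 100 mM KCl. Incubated 20 min at 37 °C. Mean of n = 3.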
Sequence of Aspartate aminotransferase, cytoplasmic (P17174 whole entry): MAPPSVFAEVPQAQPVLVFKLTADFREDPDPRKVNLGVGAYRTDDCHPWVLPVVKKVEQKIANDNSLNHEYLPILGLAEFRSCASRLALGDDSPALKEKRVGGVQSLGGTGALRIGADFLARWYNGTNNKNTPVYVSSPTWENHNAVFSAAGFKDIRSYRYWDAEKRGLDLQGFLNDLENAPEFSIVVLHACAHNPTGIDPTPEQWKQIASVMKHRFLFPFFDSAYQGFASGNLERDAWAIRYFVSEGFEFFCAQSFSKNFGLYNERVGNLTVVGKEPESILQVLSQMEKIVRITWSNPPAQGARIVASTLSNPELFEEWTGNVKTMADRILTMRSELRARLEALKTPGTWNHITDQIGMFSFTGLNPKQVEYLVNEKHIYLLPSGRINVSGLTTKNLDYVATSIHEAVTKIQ
With `O=C(Nc1cccc2ncsc12)N1CCN(c2cccc3[nH]ccc23)CC1`, the IC50 was > 100 µM. The value for `O=C(Nc1ccccc1)N1CCN(c2cccc3[nH]ncc23)CC1` was > 100 µM. The molecule `O=C(Nc1cccc(Cl)c1)N1CCN(c2cccc3[nH]ccc23)CC1` yielded an IC50 of 52 µM. The value for `COc1ccc(N2CCN(C(=O)Nc3ccccc3)CC2)cc1` was > 100 µM.

Consider `Cc1ccc(NC(=O)N2CCN(c3cccc4[nH]ccc34)CC2)c(C)c1`, for which the IC50 was > 100 µM. For the molecule `Cc1ccc(NC(=O)N2CCN(c3cccc4[nH]ccc34)CC2)cc1C`, the 50% inhibitory concentration (IC50) is > 100 µM. The result for `O=C(Nc1c(Cl)cccc1Cl)N1CCN(c2cccc3[nH]ccc23)CC1` reads > 100 µM; that for `CC(C)CNC(=O)N1CCN(c2cccc3[nH]ccc23)CC1`, > 100 µM. The value for `O=C(NCCc1c[nH]c2ccccc12)Nc1ccc(C(F)(F)F)cc1` was 39 µM; that for `O=C(Nc1ccccc1)N1CCN(c2cc(Cl)cc3[nH]ccc23)CC1` was 46 µM; that for `O=C(Cc1ccccc1)N1CCN(c2cccc3[nH]ccc23)CC1` was > 100 µM. The value for `COc1c(C)cccc1NC(=O)N1CCN(c2cccc3[nH]ccc23)CC1` was > 100 µM; that for `O=C(OCc1ccccc1)N1CCN(c2cccc3[nH]ccc23)CC1` was > 100 µM; that for `O=C(Nc1ccccc1Cl)N1CCN(c2cccc3[nH]ccc23)CC1` was > 100 µM.

In turn, `O=C(NCCc1c[nH]c2ccccc12)Nc1ccccc1-c1ccccc1` registered a half-maximal inhibitory concentration (IC50) of 34 µM. Turning to `O=C(Nc1ccccc1)N1CCN(c2cccc3ncccc23)CC1`, the IC50 is > 100 µM.

Regarding `Cc1ccc(NC(=O)N2CCN(c3cccc4[nH]ccc34)CC2)cc1`, the IC50 is > 100 µM.

Turning to `O=C(CCc1ccccc1)N1CCN(c2cccc3[nH]ccc23)CC1`, the IC50 was > 100 µM. The result for `Cc1ccc(C)c(NC(=O)N2CCN(c3cccc4[nH]ccc34)CC2)c1` reads > 100 µM; that for `O=C(Nc1cccnc1)N1CCN(c2cccc3[nH]ccc23)CC1`, > 100 µM; that for `COc1ccc(OC)c(NC(=O)N2CCN(c3cccc4[nH]ccc34)CC2)c1`, > 100 µM. The result for `COc1ccccc1NC(=O)N1CCN(c2cccc3[nH]ccc23)CC1` reads > 100 µM.

In turn, `O=C(NCCc1c[nH]c2ccccc12)Nc1ccc(OC(F)(F)F)cc1` yielded an IC50 of 63 µM. The value for `O=C(NCCc1c[nH]c2ccccc12)Nc1ccc(Cl)c(Cl)c1` was 36 µM.

`CC(=O)N1CCN(C(=O)Nc2ccccc2)CC1`: the IC50 is > 100 µM.

For the molecule `O=C(Nc1cccc(Oc2ccccc2)c1)N1CCN(c2cccc3[nH]ccc23)CC1`, half-maximal inhibition (IC50) required 39 µM. The value for `O=C(Nc1cccc(C(F)(F)F)c1)N1CCN(c2cccc3[nH]ccc23)CC1` was 14 µM; that for `COc1ccc(NC(=O)N2CCN(c3cccc4[nH]ccc34)CC2)c(OC)c1` was > 100 µM; that for `O=C(NCCc1c[nH]c2ccccc12)Nc1cccc(C(F)(F)F)c1` was 62 µM. The value for `O=C(Nc1ccccc1)N1CCN(c2ccncc2)CC1` was > 100 µM; that for `CCN1CCN(C(=O)Nc2ccccc2)CC1` was > 100 µM; that for `O=C(Nc1ccnnc1)N1CCN(c2cccc3[nH]ccc23)CC1` was > 100 µM. The result for `O=C(Nc1cccc(Cl)c1Cl)N1CCN(c2cccc3[nH]ccc23)CC1` reads > 100 µM; that for `Cc1cccc(NC(=O)N2CCN(c3cccc4[nH]ccc34)CC2)c1C`, > 100 µM; that for `O=C(CCC(=O)Nc1c[nH]c2ccccc12)Nc1ccccc1`, > 100 µM.

Turning to `O=C(Nc1ccccc1)N1CCN(Cc2cncs2)CC1`, the IC50 is > 100 µM.

For `O=C(Nc1ccccc1)N1CCN(c2cccc3cnccc23)CC1`, the IC50 is > 100 µM. The value for `O=C(NCCc1c[nH]c2ccccc12)Nc1ccc(Br)cc1` was 67 µM; that for `N#Cc1ccc(NC(=O)N2CCN(c3cccc4[nH]ccc34)CC2)cc1` was 21 µM. The value for `CC(C)NC(=O)N1CCN(c2cccc3[nH]ccc23)CC1` was > 100 µM; that for `O=C(Nc1ccc(Cl)cc1)N1CCN(c2cccc3[nH]ccc23)CC1` was 8.2 µM; that for `O=C(Nc1ccc(Cl)cc1Cl)N1CCN(c2cccc3[nH]ccc23)CC1` was 56 µM. The value for `O=C(NCCc1c[nH]c2ccccc12)Nc1cccc(Br)c1` was 28 µM; that for `O=C(Nc1cc(Cl)cc(Cl)c1)N1CCN(c2cccc3[nH]ccc23)CC1` was 22 µM. `COc1cc(NC(=O)N2CCN(c3cccc4[nH]ccc34)CC2)cc(OC)c1`: the IC50 was > 100 µM. The result for `CNC(=O)c1ccc(NC(=O)N2CCN(c3cccc4[nH]ccc34)CC2)cc1` reads > 100 µM; that for `COc1ccccc1N1CCN(C(=O)Nc2ccccc2)CC1`, > 100 µM; that for `O=C(Nc1ccc2scnc2c1)N1CCN(c2cccc3[nH]ccc23)CC1`, 76 µM. On to `CNC(=O)N1CCN(c2cccc3[nH]ccc23)CC1`, for which the 50% inhibitory concentration (IC50) is > 100 µM.

Consider `O=C(Nc1ccncc1)N1CCN(c2cccc3[nH]ccc23)CC1`, for which the IC50 was > 100 µM.

`CC(C)N1CCN(C(=O)Nc2ccccc2)CC1`: the half-maximal inhibitory concentration (IC50) is > 100 µM. On to `COc1cccc(NC(=O)N2CCN(c3cccc4[nH]ccc34)CC2)c1`, for which the half-maximal inhibitory concentration (IC50) was > 100 µM. The value for `O=C(Nc1ccc2ncccc2c1)N1CCN(c2cccc3[nH]ccc23)CC1` was > 100 µM; that for `O=C(Nc1ccccn1)N1CCN(c2cccc3[nH]ccc23)CC1` was > 100 µM; that for `O=C(Nc1ccc(OC(F)(F)F)cc1)N1CCN(c2cccc3[nH]ccc23)CC1` was 36 µM. As to `O=C(Nc1ccncn1)N1CCN(c2cccc3[nH]ccc23)CC1`, the concentration for half-maximal inhibition (IC50) is > 100 µM. The value for `CS(=O)(=O)N1CCN(C(=O)Nc2ccccc2)CC1` was > 100 µM.

Turning to `Cc1ccc2[nH]ccc2c1N1CCN(C(=O)Nc2ccccc2)CC1`, the IC50 was > 100 µM. The value for `Cc1ccc(N2CCN(C(=O)Nc3ccccc3)CC2)c2cc[nH]c12` was 41 µM; that for `COc1ccc(NC(=O)N2CCN(c3cccc4[nH]ccc34)CC2)cc1` was 25 µM.

As to `Cc1cc(C)cc(NC(=O)N2CCN(c3cccc4[nH]ccc34)CC2)c1`, the midpoint of inhibition, the IC50, lay at 64 µM. The result for `COc1cccc(OC)c1NC(=O)N1CCN(c2cccc3[nH]ccc23)CC1` reads > 100 µM; that for `N#Cc1ccccc1NC(=O)N1CCN(c2cccc3[nH]ccc23)CC1`, > 100 µM.

Take `Cc1cccc(C)c1NC(=O)N1CCN(c2cccc3[nH]ccc23)CC1`: the 50% inhibitory concentration (IC50) was > 100 µM. `O=C(Nc1ccc(C(F)(F)F)cc1)N1CCN(c2cccc3[nH]ccc23)CC1` yielded an IC50 of 16 µM. The result for `Cc1cc(N2CCN(C(=O)Nc3ccccc3)CC2)c2cc[nH]c2c1` reads > 100 µM; that for `O=C(Nc1cccc(C(F)(F)F)c1)N1CCN(c2ccncc2)CC1`, > 100 µM; that for `O=C(Nc1ccc(Br)cc1)N1CCN(c2cccc3[nH]ccc23)CC1`, 16 µM. With `O=C(Nc1ccccc1)N1CCN(c2ccc(Cl)c3[nH]ccc23)CC1`, the IC50 is > 100 µM. The value for `O=C(Nc1ccccc1C(F)(F)F)N1CCN(c2cccc3[nH]ccc23)CC1` was > 100 µM; that for `O=C(NCCc1c[nH]c2ccccc12)Nc1ccccc1` was > 100 µM; that for `O=C(Nc1ccccc1)N1CCN(c2ccccc2)CC1` was > 100 µM. The value for `N#Cc1cccc(NC(=O)N2CCN(c3cccc4[nH]ccc34)CC2)c1` was > 100 µM. The value for `O=C(Nc1ccc(C(F)(F)F)cc1)N1CCN(c2ccncc2)CC1` was > 100 µM.

`O=C(Nc1cncnc1)N1CCN(c2cccc3[nH]ccc23)CC1`: the half-maximal inhibitory concentration (IC50) is > 100 µM. The result for `O=C(Nc1cc(Cl)ccc1Cl)N1CCN(c2cccc3[nH]ccc23)CC1` reads > 100 µM. The value for `O=C(c1ccccc1)N1CCN(c2cccc3[nH]ccc23)CC1` was > 100 µM; that for `O=C(Nc1ccc(Cl)cc1)N1CCN(c2ccncc2)CC1` was > 100 µM; that for `O=C(c1ccccc1)c1ccc(NC(=O)N2CCN(c3cccc4[nH]ccc34)CC2)cc1` was 43 µM. Regarding `O=C(NCc1ccc(Cl)cc1)N1CCN(c2cccc3[nH]ccc23)CC1`, the concentration for half-maximal inhibition (IC50) is > 100 µM. Turning to `O=C(NCc1ccccc1)N1CCN(c2cccc3[nH]ccc23)CC1`, the 50% inhibitory concentration (IC50) is > 100 µM. The result for `O=C(NCCc1c[nH]c2ccccc12)Nc1ccc(Cl)cc1` reads 36 µM. The value for `Cc1ccccc1NC(=O)N1CCN(c2cccc3[nH]ccc23)CC1` was > 100 µM; that for `COc1ccc(NC(=O)N2CCN(c3cccc4[nH]ccc34)CC2)cc1OC` was > 100 µM.

Consider `CNC(=O)c1cccc(NC(=O)N2CCN(c3cccc4[nH]ccc34)CC2)c1`, for which the half-inhibitory concentration (IC50) was > 100 µM.

Take `O=C(Nc1ccc(Cc2ccccc2)cc1)N1CCN(c2cccc3[nH]ccc23)CC1`: the IC50 was > 100 µM.

Turning to `COc1cccc(N2CCN(C(=O)Nc3ccccc3)CC2)c1`, the IC50 is > 100 µM.

For `CN1CCN(C(=O)Nc2ccccc2)CC1`, the IC50 is > 100 µM. The result for `O=C(NCCc1c[nH]c2ccccc12)Nc1ccc(Cl)cc1Cl` reads 32 µM; that for `CC(=O)c1ccc(NC(=O)N2CCN(c3cccc4[nH]ccc34)CC2)cc1`, 16 µM. With `O=C(Nc1cccc2cccnc12)N1CCN(c2cccc3[nH]ccc23)CC1`, the IC50 is > 100 µM. The value for `Cc1cccc(NC(=O)N2CCN(c3cccc4[nH]ccc34)CC2)c1` was > 100 µM.

A word on the IC50: it is the concentration at which inhibition is half-maximal.

For the origin of these results see ChEMBL document CHEMBL4229399, “Discovery and optimization of aspartate aminotransferase 1 inhibitors to target redox balance in pancreatic ductal adenocarcinoma” (Bioorg Med Chem Lett, 2018).
